# Apaf1 inhib = inhibitors of human Apaf-1 apoptosome, primary screen, biochemical, DEVD-Rh110 fluorescence, uHTS | Apoptotic protease-activating factor 1 (Homo sapiens), O14727 | reconstituted apoptosome caspase-3 activity | inhibition, % at 20 µM | 330,000 compounds, 0.71% hits | AID 489030, 2010; active = inhibition of at least 40% at 20 µM;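 also: plate controls were DMSO wells for no effect and DEVD-CHO caspase inhibitor wells for full effect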
#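 Assay system – apoptosome proteins · Medium – Hepes buffer, pH 7.5 · Also added – cytochrome c with DEVD-Rh110 · Timing – 30 min compound preincubation, 50 min activation, room temperature · Detection – Rh110 fluorescence, excitation 480 nm, emission 540 nm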
# MEKK2wt PB1 HTS = modulators of MEK5 binding to wildtype MEKK2, primary screen, biochemical, multiplex bead flow cytometry, Alexa488-MEK5 | Mitogen-activated protein kinase kinase kinase 2 (Homo sapiens), Q9Y2U5 | Alexa488-MEK5 binding to MEKK2 WT; actives lie on both sides | binding response (% of control), % at 10 µM | 290,000 compounds, 1.1% hits | AID 1531, 2009; in the data active = binding response below about 67% or above about 130%
# UBC13 inh = UBC13 polyubiquitin chain formation inhibitors, primary screen, biochemical, TR-FRET, uHTS. inhibition, % at 20 µM. 330,000 compounds, 0.47% hits; in the data active = inhibition above about 45%, passing the limit was not always enough
# PREPL inhibitor = PREPL enzyme inhibitors, primary screen, biochemical, fluorescence polarization; Prolyl endopeptidase-like (Homo sapiens), Q4J6C6; AID 2751, 2010; recombinant PREPL, fluorescence polarization activity-based probe; inhibition, % at 5.96 µM; 320,000 compounds, 0.68% hits; in the data active = inhibition above about 43%;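 also: 0% = enzyme with DMSO and 100% = wells lacking enzyme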
# MEKK3 PB1 HTS = modulators of MEKK3-MEK5 PB1 binding, primary screen, biochemical, wildtype MEKK3, multiplex bead flow cytometry, Alexa488-MEK5; Mitogen-activated protein kinase kinase kinase 3 (Homo sapiens), Q99759; bead-based flow cytometry, Alexa488-MEK5 binding to MEKK3; actives lie on both sides; 0 = blocked by unlabeled MEK5, 100 = vehicle; binding response (% of control), % at 10 µM; 290,000 compounds, 1.4% hits; AID 1529, 2009;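 active = binding response more than 3 SD above or below the average of its plate-row segment, actives on both sides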;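 also: Alexa488 bead fluorescence after subtracting the streptavidin-only scavenger bead signal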
# Target sequence (Q99759 whole entry, looked up): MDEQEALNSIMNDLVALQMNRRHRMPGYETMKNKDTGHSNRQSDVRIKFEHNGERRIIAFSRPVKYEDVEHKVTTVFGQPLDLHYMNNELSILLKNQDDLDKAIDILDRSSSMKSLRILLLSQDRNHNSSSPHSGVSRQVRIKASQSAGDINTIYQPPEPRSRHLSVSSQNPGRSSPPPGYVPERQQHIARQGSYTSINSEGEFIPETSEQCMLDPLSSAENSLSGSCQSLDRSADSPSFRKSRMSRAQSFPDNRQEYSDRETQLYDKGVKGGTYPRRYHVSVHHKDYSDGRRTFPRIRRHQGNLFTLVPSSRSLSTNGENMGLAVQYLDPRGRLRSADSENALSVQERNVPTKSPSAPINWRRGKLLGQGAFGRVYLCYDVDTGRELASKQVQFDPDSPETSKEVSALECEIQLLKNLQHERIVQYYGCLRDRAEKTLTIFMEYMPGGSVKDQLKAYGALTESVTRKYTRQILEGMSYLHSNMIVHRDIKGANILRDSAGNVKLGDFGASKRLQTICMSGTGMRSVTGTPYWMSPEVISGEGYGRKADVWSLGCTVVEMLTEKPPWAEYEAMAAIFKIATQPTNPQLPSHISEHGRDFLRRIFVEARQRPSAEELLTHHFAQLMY
# MEKK2 mut-MEK5 = MEK5 binding signal on mutant MEKK2 PB1, primary screen, biochemical, multiplex bead flow cytometry, Alexa488-MEK5 | Alexa488-MEK5 binding to MEKK2 mutant | percent response, % at 10 µM | 290,000 compounds, 0.35% hits; in the data active = percent response above about 24%, passing the limit was not always enough
# Casp3 UBC13 ctr = CASP3 inhibitor validation, counterassay for project on UBE2N polyubiquitination blockers, biochemical, one dose; shares compounds with UBC13 inh; Recombinant caspase-3, Caspase-Glo 3/7 luminescence, 60 min; inhibition, % at 20 µM; 1,400 compounds, 4% hits;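 active = mean inhibition across replicates above about 26%, limit read from the data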;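 also: plate controls were DMSO with caspase-3 for no effect and DMSO wells lacking enzyme for full effect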
# UBC13 conf = UBC13 polyubiquitination inhibitors, single-point retest, confirmation, biochemical, TR-FRET, single concentration | shares compounds with UBC13 inh | inhibition, % at 10 µM | 1,400 compounds, 68% hits; in the data active = inhibition above about 45%
# Apaf-1 inh conf2 = Apaf-1 inhibitors, single-dose retest, confirmation, biochemical, fluorescence, DEVD-Rh110, 20 µM | shares compounds with Apaf1 inhib | reconstituted apoptosome, caspase-3 DEVD-Rh110 fluorescence | inhibition, % at 20 µM | 1,800 compounds, 25% hits | AID 504614, 2011;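 active = mean inhibition of at least 40% at 20 µM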;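 also: plate controls were DMSO wells for no effect and DEVD-CHO caspase inhibitor control wells for full effect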
# Rh110 interf inh = Rh110 fluorescence interference by putative Apaf-1 inhibitors, confirmation, artefact control for Apaf-1 inhibitor project, biochemical, 20 µM. shares compounds with Apaf1 inhib. quenched caspase reaction. activation (fluorescence interference), % at 20 µM. 1,800 tested, under 10 active. AID 504615, 2011;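 active = signal rise of 40% or more at 20 µM, treated as a fluorescence artifact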
# Apaf1 inh interf = fluorescence interference of Apaf-1 inhibitor hits, dose response, artefact control for Apaf-1 inhibitor project. shares compounds with Apaf1 inhib. 460 tested, under 10 active. IC50, µM. fluorescence interference counterscreen, Apaf-1 assay format. AID 588538, 2011; call rule not given here
# An asterisk follows results filed as active; nt = no result shown. Compounds with a hit are over-represented: about 3.1% of the library has one in this group of screens.
SMILES,Apaf1 inhib,MEKK2wt PB1 HTS,UBC13 inh,PREPL inhibitor,MEKK3 PB1 HTS,MEKK2 mut-MEK5,Casp3 UBC13 ctr,UBC13 conf,Apaf-1 inh conf2,Rh110 interf inh,others
C=CCn1c(SCC(=O)NC2CCCC2)nc2c([nH]c3ccccc32)c1=O,2,104,-1,9,99,7,nt,nt,nt,nt,
COC(=O)C1=C(C)N(Cc2ccccc2)C(=NCCc2ccccn2)N[C@H]1c1cccc(C(F)(F)F)c1,48*,nt,52*,17,nt,nt,2,58*,12,0,
C#CCOCCOCCOCCNc1nc(N2CCN(C(=O)CCCCCCCCCCNC(=O)[C@H](CO)n3cc(CCCSC)nn3)CC2)nc(N2CCN(C(=O)CCCCCCCCCCNC(=O)[C@H](CCCCN)n3cc(CCO)nn3)CC2)n1,74*,nt,113*,30,nt,nt,1,124*,42*,10,Apaf1 inh interf=>100
Cc1noc(C)c1NC(=O)Nc1ccc2c(c1)C(=O)N([C@H](C)CO)C[C@H](C)[C@@H](CN(C)C(=O)NC1CCCCC1)O2,5,nt,-3,24,nt,nt,nt,nt,nt,nt,
COc1ccc(CNC(=O)CN(Cc2ccccc2F)C(=O)c2csnn2)cc1,10,102,-5,0,103,-5,nt,nt,nt,nt,
O=c1c2ccccc2oc2cc(OCc3ccc(F)cc3)cc(O)c12,14,106,5,nt,109,8,nt,nt,nt,nt,
CCN(CC)CCCNc1ccc(-c2nnc(-c3ccc(OCC(C)C)cc3)o2)cn1,41*,165*,47*,-6,106,36*,4,78*,32,9,
CCOC(=O)c1sc(NC(=O)CC)nc1C,-4,100,5,3,104,2,nt,nt,nt,nt,
CCCc1cc(=O)[nH]c(SCC(=O)NCCN2C(=O)CSC2=O)n1,-2,nt,-16,15,nt,nt,nt,nt,nt,nt,
CC(C)C[C@H](NC(=O)c1nc[nH]c1C(=O)N[C@@H](CCCCN)C(=O)OC(C)(C)C)C(=O)OC(C)(C)C,43*,nt,53*,12,nt,nt,0,53*,10,7,
CCN1CCN(CCCNC(=O)c2ccc3c(c2)NC(=O)/C(=C\c2cccc(C)c2)S3)CC1,36,165*,55*,7,103,19,0,65*,nt,nt,
O=C(CN1C2=NCCN2c2ccccc21)c1ccc(Br)cc1,8,110,12,-7,100,4,nt,nt,nt,nt,
CCCN(CCC)CCNC(=O)c1cc2c(=O)n(CC)c3ccccc3c2s1,-22,96,73*,-79,73,-9,-3,74*,nt,nt,
NC(=S)Nc1nc2ccccc2[nH]c1=O,-9,nt,60*,11,nt,nt,-5,64*,nt,nt,
COc1ccc(S(=O)(=O)N2CCN(c3ccc4nnc(-c5ccc(F)cc5)n4n3)CC2)cc1,51*,96,46*,-15,94,-6,3,30,47*,0,Apaf1 inh interf=>100
COc1ccc(Cl)cc1NC(=O)NCc1ccccn1,11,103,-3,10,103,9,nt,nt,nt,nt,
NC(N)=N/N=C/c1ccc(OCc2ccccc2)c(OCc2ccccc2)c1,61*,302*,110*,37,89,116*,-1,125*,42*,15,Apaf1 inh interf=>100
CN(C)CCCN(C(=O)c1ccc(C(=O)c2ccccc2)cc1)c1nc2cc3c(cc2s1)OCO3,60*,170*,72*,20,109,38*,4,106*,19,4,
CC(C)(C)OC(=O)[C@H](Cc1ccccc1)NC(=O)c1nc[nH]c1C(=O)N[C@@H](CCCCN)C(=O)OC(C)(C)C,51*,nt,73*,25,nt,nt,-4,76*,10,7,
COC(=O)C1=C(C)N(Cc2ccccc2)C(=NCCc2cccnc2)N[C@H]1c1ccc(Br)cc1,51*,nt,48*,41,nt,nt,-2,31,11,0,
NNC(=O)c1ccc(CN2C(=O)c3cccc4cccc2c34)cc1,18,95,96*,-5,99,-5,2,108*,nt,nt,
CN(C)CCCN(C(=O)c1ccc(S(=O)(=O)N2CCCCC2)cc1)c1nc2cc3c(cc2s1)OCO3,42*,132,55*,25,110,22,0,90*,14,3,
CCN(CC(=O)NCc1cccs1)S(=O)(=O)c1ccc(F)c(F)c1F,9,nt,1,1,nt,nt,nt,nt,nt,nt,
C[C@@]12C(=O)N(c3ccc(C(F)(F)F)cc3)C(=O)N1[C@@H]1c3ccccc3OC[C@@H]1[C@H]2c1ccccc1,-4,91,-9,3,104,-3,nt,nt,nt,nt,
COC(=O)C1=C(C)N(Cc2ccccc2)C(=NCC(C)C)N[C@H]1c1cccc(C(F)(F)F)c1,58*,nt,72*,27,nt,nt,3,74*,13,4,
C=CCC[C@H](Cc1ccc(F)cc1)C(=O)OC[C@H](Cc1c[nH]c2ccccc12)NC(=O)[C@@H](CC=C)CC(=O)NCCO,12,nt,38,16,nt,nt,nt,nt,nt,nt,
